Structures are written as SMILES. Active and inactive are the calls of the source. The rule behind the calls is not given here.

From ChEMBL document CHEMBL3861959, “Synthesis and antiproliferative evaluation of novel 2-(4H-1,2,4-triazole-3-ylthio)acetamide derivatives as inducers of apoptosis in cancer cells” (Eur J Med Chem, 2016) come the findings set out here.

Experiment [1] is described as follows: Cytotoxicity against human HCC2998 cells assessed as cell growth at 10^-5 M after 48 hrs by SRB assay relative to control. The format is functional. As to conditions: HCC 2998, 48 h, read-out: Activity. In outline:
(§1)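 NCI single-dose primary screen run under the US NCI protocol. Compounds tested at 10 µM across the 60-cell-line panel, with growth percent reported for each line.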
For orientation: In SRB staining, fixed cells bind dye roughly in proportion to their protein.

Experiment [2] can be described thus: Cytotoxicity against human U251 cells assessed as cell growth at 10^-5 M after 48 hrs by SRB assay relative to control. The format is functional. As to conditions: U-251, 48 h, read-out: Activity. In outline: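 Single-dose NCI 60-cell-line screen run under the US NCI protocol. Compounds tested at 10 µM. Read-out is growth percent for each cell line.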
Experiment [3] in a line: Cytotoxicity against human MALME-3M cells assessed as cell growth at 10^-5 M after 48 hrs by SRB assay relative to control. The format is functional. As to conditions: read-out: Activity. In outline:
as §1

Experiment [4] in a line: Cytotoxicity against human OVCAR4 cells assessed as cell growth at 10^-5 M after 48 hrs by SRB assay relative to control. The format is functional. As to conditions: OVCAR-4, 48 h, read-out: Activity. In outline:
as §1

Experiment [5] is described as follows: Cytotoxicity against human Hs 578T cells assessed as cell growth at 10^-5 M after 48 hrs by SRB assay relative to control. The format is functional. As to conditions: read-out: Activity. In outline: as §1
Experiment [6] is described as follows: Cytotoxicity against human PC3 cells assessed as decrease in cell proliferation after 48 hrs by MTT assay. As to conditions: PC-3, 48 h. The format is functional, cell-based. The method in brief:
(§2)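 MTT viability assay in A549, K562 and PC-3 cells. Media carried 10% FBS, 1% L-glutamine and penicillin/streptomycin, at 37 °C in 5% CO2. Cells seeded and left overnight, then exposed to 5–100 µM compound for 48 h. MTT added to 0.5 mg/ml final for 4 h, medium removed, and SDS buffer added. Data given as mean ± SD, analysed by ANOVA/Tukey.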
A general note: Tetrazolium assays rely on reduction of a dye to a coloured formazan, in cell work by metabolically active cells.

Experiment [7] can be described thus: Induction of apoptosis in human PC3 cells assessed as upregulation of caspase-3 levels using DEVD-pNA substrate by ELISA. It is filed as functional, cell-based. As to conditions: PC-3. The method in brief: (§3)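 Supernatant protein measured by Bradford. 200 µg protein incubated with pNA substrate (DEVD-pNA for caspase-3) using a colorimetric kit. Data given as mean ± SD; one-way ANOVA with Tukey test, p < 0.05.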
On the technique in general: In an ELISA, binding on a coated surface is turned into a signal by an enzyme label.

The test system of experiment [8] is PC-3. The experiment can be described thus: Induction of apoptosis in human PC3 cells assessed as downregulation of Bcl-2 levels by […]. It is filed as functional, cell-based.
For experiment [9], the system named is PC-3. The experiment can be described thus: Disruption of mitochondrial membrane potential in human PC3 cells at 10 to 50 uM after 72 hrs by JC1 staining-based assay. It is filed as functional, cell-based. In outline:
(§4)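 Cells seeded and treated with 10, 20 and 50 µM compound. Cells pelleted at 600 × g, resuspended in JC-1 dye, and incubated at 37 °C in 5% CO2 for 15 min. Green monomers mark disrupted membrane potential; orange aggregates mark intact potential.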

The nature of experiment [10]: Induction of apoptosis in human A549 cells assessed as upregulation of caspase-3 levels using DEVD-pNA substrate by ELISA. The format is functional, cell-based. In outline:
as §3

Experiment [11] can be described thus: Cytotoxicity against human A549 cells assessed as decrease in cell proliferation after 48 hrs by MTT assay. The format is functional, cell-based. As to conditions: A549, 48 h. The method in brief: as §2
Experiment [12] concerns A549. The experiment can be described thus: Disruption of mitochondrial membrane potential in human A549 cells after 72 hrs by JC1 staining-based assay. The format is functional, cell-based. The method in brief:
as §4

In experiment [13] the test system is A549. Nature of the experiment: Induction of apoptosis in human A549 cells assessed as downregulation of Bcl-2 levels by […]. It is filed as functional, cell-based.
Experiment [14] is described as follows: Induction of apoptosis in human A549 cells assessed as upregulation of caspase-8 levels at 50 uM using IETD-pNA substrate by ELISA. It is filed as functional, cell-based.
Experiment [15] can be described thus: (§5) Cytotoxicity against human K562 cells assessed as decrease in cell proliferation after 48 hrs by MTT assay. It is filed as functional, cell-based. As to conditions: K562, 48 h. In outline:
as §2

The test system of experiment [16] is K562. The description is as §5. It is filed as functional, cell-based. The method in brief: as §2
A short description of experiment [17]: Induction of apoptosis in human K562 cells assessed as upregulation of caspase-3 levels using DEVD-pNA substrate after 72 hrs by ELISA. It is filed as functional, cell-based. In outline:
as §3

Experiment [18] concerns K562. The experiment can be described thus: Induction of apoptosis in human K562 cells assessed as downregulation of Bcl-2 levels after 72 hrs by […]. It is filed as functional, cell-based.
Experiment [19] concerns K562. The experiment can be described thus: Disruption of mitochondrial membrane potential in human K562 cells after 72 hrs by JC1 staining-based assay. The format is functional, cell-based. The method in brief:
as §4

Take `Cc1ccc(C(C)C)c(OCc2nnc(SCC(=O)Nc3ccc(S(N)(=O)=O)cc3)n2Cc2ccccc2)c1`: the growth at 10 µM was found to be 73.8% in experiment [1]; 64.6% in experiment [2]; 84.3% in [3]; 88.8% in experiment [4]; 86.2% in experiment [5]. Besides, in experiment [6], the half-inhibitory concentration (IC50) (commonly the concentration at which inhibition is half-maximal) stood at 5.96 µM. The Activity result (in [7]; with PC-3 [8]) was “Dose-dependent effect” throughout. Moreover, the outcome in the experiment on PC-3 [9] was Active.

On to `Cc1ccc(C(C)C)c(OCc2nnc(SCC(=O)Nc3ccc(Cl)cc3)n2Cc2ccccc2)c1`, for which the Activity entry (in [10]; in the experiment with A549 [12]; with A549 [13]) was “Dose-dependent effect” in each case. The growth at 10 µM in experiment [1] was found to be 89.7%; in experiment [2], 40.9%; in experiment [3] it was 75.6%; in [4] it was 33.4%; in experiment [5], 75.5%. For the same compound, the half-inhibitory concentration (IC50) in [11] was found to be 7.9 µM. For the same compound, the outcome in experiment [14] was Active.

`CC(=O)Nc1ccc(OCc2nnc(SCC(=O)Nc3ccc(Br)cc3)n2Cc2ccccc2)cc1`: the growth at 10 µM amounted to 85.6% in experiment [1]; 88.5% in experiment [2]; 93.8% in experiment [3]; 101% in experiment [4]; 97.9% in [5]. In addition, the concentration for half-maximal inhibition (IC50) in [15] turned out to be 7.71 µM. Besides, the Activity result (in the experiment with K562 [16]; in experiment [17]; with K562 [18]; in the experiment with K562 [19]) was “Dose-dependent effect” throughout.
